Source: ChEMBL document CHEMBL1177673, “New 2-arylnaphthalenediols and triol inhibitors of HIV-1 integrase--discovery of a new polyhydroxylated antiviral agent” (Bioorg Med Chem, 2010)

How the values were obtained:
[1] = Therapeutic index, ratio of CC50 for human HeLaP4 cells to EC50 for HIV1 […]; type: cell-based; details: read-out: Ratio CC50/EC50
[2] = Cytotoxicity gainst human HeLaP4 cells after 3 days by MTT assay; type: cell-based
[3] = system: Human immunodeficiency virus 1; assay: Antiviral activity against HIV1 […] in human HeLaP4 cells assessed as beta-galactosidase activity after 72 hrs; type: functional, organism-based; details: Human immunodeficiency virus 1, HeLaP4, 72 h
In short: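 Virus (HIV-1 pNL4-3) made by transfecting P4 cells with the genomic clone. Infected CEM4fx cells in triplicate grown with increasing drug concentrations for 3 days. Supernatants collected at 72 h were used to infect HeLa-CD4-β-gal (P4) reporter cells for 24 h. Cells were lysed (50 mM 2-mercaptoethanol, 10 mM MgSO4, 25 mM EDTA, 0.125% NP40), incubated with CPRG, and read at 570 nm. Replicates averaged.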

[4] = biological target: Human immunodeficiency virus type 1 integrase (Human immunodeficiency virus 1, UniProt Q7ZJM1); assay: Inhibition of HIV1 integrase after 1 hr by ELISA
Sequence of Human immunodeficiency virus type 1 integrase (Q7ZJM1 whole entry): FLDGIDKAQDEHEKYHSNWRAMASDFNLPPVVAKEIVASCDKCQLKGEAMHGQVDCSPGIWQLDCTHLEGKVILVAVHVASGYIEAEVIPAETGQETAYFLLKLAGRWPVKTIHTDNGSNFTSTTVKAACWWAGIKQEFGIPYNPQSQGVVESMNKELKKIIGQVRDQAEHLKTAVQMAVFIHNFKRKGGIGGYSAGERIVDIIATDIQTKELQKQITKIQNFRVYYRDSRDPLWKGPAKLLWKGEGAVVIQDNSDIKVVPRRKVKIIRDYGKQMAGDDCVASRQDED
In short: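 ELISA with annealed oligos (7 nM): a 3′-biotin strand and a 5′-digoxigenin complementary strand. Integrase was diluted in 750 mM NaCl, 10 mM Tris pH 7.6, 10% glycerol, 1 mM β-mercaptoethanol, 0.1 mg/mL BSA. Reaction in 10 mM MgCl₂, 5 mM DTT, 20 mM HEPES pH 7.5, 5% PEG, 15% DMSO, 1 h at 37 °C. Detection by immunosorbent assay on avidin-coated plates.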

[5] = Therapeutic index, ratio of CC50 for human MT4 cells to EC50 for HIV1 3B; type: cell-based; details: read-out: Ratio CC50/EC50
In short: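 MT-4 cells were infected with 100–300 CCID₅₀ of HIV-1 IIIB, with the CCID₅₀ titrated on MT-4 cells. Drugs were added as fivefold serial dilutions. Protection from virus-induced cytopathic effect was read by MTT reduction to formazan, giving EC₅₀, and CC₅₀ was determined in parallel.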

[6] = system: Human immunodeficiency virus 1; assay: Antiviral activity against HIV1 3B infected in human MT4 cells assessed as inhibition of virus-induced cytopathic effect by MTT assay; type: functional; details: Human immunodeficiency virus 1, 3B
In short: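 HIV-1 IIIB stock titred on MT-4 cells to find CCID50. MT-4 cells infected with 100–300 CCID50 in the presence of fivefold serial drug dilutions. Protection from virus-induced cytopathic effect read by MTT reduction to formazan, measured spectrophotometrically. EC50 taken as the concentration giving 50% protection.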

MT4 = assay: Cytotoxicity gainst human MT4 cells after 3 days by MTT assay; type: cell-based; details: MT4, 72 h
In short: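 MT-4 cells in the MT-4/MTT format. CC50 determined in parallel with the antiviral EC50 using the MTT formazan read-out.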

Row | Structure (SMILES) | IC50 [4] [µM] | other results
1 | Oc1ccc(-c2ccc3cc(O)c(O)cc3c2)cc1O | – | selectivity ratio [1]: 5; CC50 at 72 h [2]: 51 µM; EC50 [3]: 9.9 µM
2 | Oc1ccc2cc(-c3cccc(C(F)(F)F)c3)ccc2c1O | 10 | –
3 | Oc1ccc2cc(-c3ccc(C(F)(F)F)cc3)ccc2c1O | 10 | –
4 | O=C1C(=O)c2cc(-c3cc(O)c(O)c(O)c3)ccc2C(Oc2c(O)cc(-c3ccc4cc(O)c(O)c(O)c4c3)cc2O)=C1O | 0.85 | selectivity ratio [5]: 19; selectivity ratio [1]: 74; CC50 at 72 h [2]: 85 µM; EC50 [3]: 1.15 µM
5 | Oc1ccc2cc(-c3ccc(F)cc3)ccc2c1O | 8 | –
6 | Oc1ccc(-c2ccc3c(O)c(O)ccc3c2)cc1O | 2.2 | CC50 at 72 h [2]: > 100 µM; EC50 [3]: 40 µM
7 | Oc1cccc(-c2ccc3c(O)c(O)ccc3c2)c1O | 1 | CC50 at 72 h [2]: > 100 µM; EC50 [3]: > 100 µM
8 | Oc1cc(-c2ccc3cc(O)c(O)c(O)c3c2)cc(O)c1O | 0.5 | EC50 [6]: 1 µM; CC50 (MT4): > 1 µM

The next lines start with results.

Row | IC50 [4] [µM] | Structure (SMILES) | other results
9 | 8.1 | Oc1ccc(-c2ccc3c(O)c(O)ccc3c2)cc1 | –
10 | 6 | Oc1ccc2cc(-c3ccccc3C(F)(F)F)ccc2c1O | –
11 | 7.3 | Oc1ccc2cc(-c3ccccc3F)ccc2c1O | –
12 | 9.6 | Oc1ccc2cc(-c3cccc(F)c3)ccc2c1O | –
13 | 6 | Oc1ccc2cc(-c3ccccc3)ccc2c1O | –
14 | 10 | Oc1ccccc1-c1ccc2c(O)c(O)ccc2c1 | –
15 | 4.8 | Oc1cccc(-c2ccc3c(O)c(O)ccc3c2)c1 | –
